ChEMBL document CHEMBL1130427, “Phenylimidazolidin-2-one derivatives as selective 5-HT3 receptor antagonists and refinement of the pharmacophore model for 5-HT3 receptor binding” (J Med Chem, 1997)
The source made the active and inactive calls.

Assays:
[1] = molecular target: T1, Serotonin 3 (5-HT3) receptor (Rattus norvegicus) (UniProt P35563+Q9JJ16); assay: Antagonist activity ([…]) for the Bezold Jarisch reflex evoked by 30 ug/Kg of 5-HT in ethylurethane anesthetized rats (i.v.); type: functional
[2] = molecular target: T1, Serotonin 3 (5-HT3) receptor (Rattus norvegicus); assay: Inhibition of the Bezold Jarisch reflex evoked by 30 ug/Kg of 5-HT; Weak activity.; type: functional
[3] = molecular target: T2, Serotonin 3 (5-HT3) receptor (Rattus norvegicus, UniProt P35563+Q9JJ16); assay: In vitro affinity for 5-hydroxytryptamine 3 (5-HT3) receptor by displacement of [3H]BRL-43694 from rat entorhinal cortex
T2 sequence (P35563 whole entry): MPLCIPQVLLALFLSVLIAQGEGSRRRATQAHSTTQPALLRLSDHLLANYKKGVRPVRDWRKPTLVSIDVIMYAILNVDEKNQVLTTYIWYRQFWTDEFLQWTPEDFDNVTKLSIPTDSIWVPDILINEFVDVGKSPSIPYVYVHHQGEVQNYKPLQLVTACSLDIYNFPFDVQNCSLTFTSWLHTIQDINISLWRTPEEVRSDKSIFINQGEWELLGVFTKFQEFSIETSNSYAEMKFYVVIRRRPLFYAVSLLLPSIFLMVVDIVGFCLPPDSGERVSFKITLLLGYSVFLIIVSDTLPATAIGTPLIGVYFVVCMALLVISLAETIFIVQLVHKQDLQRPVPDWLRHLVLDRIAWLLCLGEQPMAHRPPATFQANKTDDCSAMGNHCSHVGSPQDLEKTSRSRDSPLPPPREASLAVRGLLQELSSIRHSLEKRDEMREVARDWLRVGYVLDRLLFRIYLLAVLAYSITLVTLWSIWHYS
T2 sequence (Q9JJ16 whole entry): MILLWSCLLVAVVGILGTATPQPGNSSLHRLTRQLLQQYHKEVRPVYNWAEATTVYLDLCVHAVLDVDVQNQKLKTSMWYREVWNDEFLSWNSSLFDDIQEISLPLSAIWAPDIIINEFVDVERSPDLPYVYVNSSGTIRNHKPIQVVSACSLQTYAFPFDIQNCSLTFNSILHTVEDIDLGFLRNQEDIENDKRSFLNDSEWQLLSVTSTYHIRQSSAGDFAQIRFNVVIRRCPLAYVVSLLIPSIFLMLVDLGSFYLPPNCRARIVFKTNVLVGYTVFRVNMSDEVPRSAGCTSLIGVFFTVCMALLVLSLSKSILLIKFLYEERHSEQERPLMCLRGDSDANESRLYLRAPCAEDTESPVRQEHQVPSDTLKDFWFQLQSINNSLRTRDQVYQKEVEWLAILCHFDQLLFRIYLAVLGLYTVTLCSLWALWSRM
How it was run: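 Each displacement curve has 10 concentrations in triplicate; Ki averaged from at least three curves (±SEM) using the Ligand program.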

[4] = molecular target: T1, Serotonin 3 (5-HT3) receptor (Rattus norvegicus); assay: (§1) Inhibition of the Bezold Jarisch reflex evoked by 30 ug/Kg of 5-HT.; type: functional
How it was run: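 Rats anesthetized with ethylurethane, 1.25 g/kg ip. Bezold–Jarisch reflex evoked by 5-HT 30 μg/kg iv. The rapid, transient fall in heart rate was quantified without and with antagonist.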

[5] = molecular target: T3, 5-hydroxytryptamine receptor 3A (Rattus norvegicus) (UniProt P35563); assay: Antagonist activity (100 ug/kg) for the Bezold Jarisch reflex evoked by 30 (ug/Kg) of 5-hydroxytryptamine 3 receptor in ethylurethane anesthetized rats i.v.; type: functional
T3 sequence (whole entry): T2 sequence (P35563 whole entry)

[6] = system: Rattus norvegicus; assay: Antagonist activity (100 ug/kg) for the Bezold Jarisch reflex evoked by 30(ug/Kg) of 5-HT receptor in ethylurethane anesthetized rats i.v.; type: functional
[7] = molecular target: T1, Serotonin 3 (5-HT3) receptor (Rattus norvegicus); assay: as §1; type: functional; remark: listed apart in the source

SMILES: CC[n+]1c[nH]c(C)c1CN1CCN(c2ccccc2)C1=O
- inhibition [1]: 38%
- ID50 [2]: Partially active
- Ki [3]: 67 nM

SMILES: CSc1cccc(N2CCN(Cc3nc[nH]c3C)C2=O)c1
- inhibition [1]: 88%
- ID50 [4]: 28.6 µg/kg
- Ki [3]: 1.6 nM

SMILES: Cc1cccc(N2CCN(Cc3nc[nH]c3C)C2=O)c1
- inhibition [1]: 86%
- ID50 [4]: 3.1 µg/kg
- Ki [3]: 0.93 nM

SMILES: O=C1N(c2ccc(Cl)cc2)CCN1C1CN2CCC1CC2 (centres undefined)
- ID50 [2]: Partially active
- Ki [3]: 210 nM
- inhibition [5]: 8%

SMILES: CN1[C@@H]2CC[C@H]1C[C@@H](OC(=O)c1c[nH]c3ccccc13)C2
- ID50 [4]: 1 µg/kg

SMILES: CN1C2CCC1CC(N1CCN(c3cccc(Cl)c3)C1=O)C2 (stereo in doubt; 34) [listing 1 of 2 here]
- inhibition [1]: 0%
- ID50 [2]: Partially active

SMILES: O=C1N(c2cccc(Cl)c2)CCN1C1CN2CCC1CC2 (centres undefined)
- Inhibition [6]: 60%
- Ki [3]: 2 nM
- ID50 [7]: 0.0799 mg/kg

SMILES: Cc1[nH]cnc1CN1CCN(c2cccc(C#N)c2)C1=O
- inhibition [1]: 88%
- ID50 [4]: 32.2 µg/kg
- Ki [3]: 2.7 nM

SMILES: CN1C2CCC1CC(NC(=O)N1CC(C)(C)c3ccccc31)C2 (centres undefined)
- inhibition [1]: 90.5%
- ID50 [4]: 0.89 µg/kg
- Ki [3]: 0.26 nM

SMILES: CN1C2CCC1CC(N1CCN(c3cccc(Cl)c3)C1=O)C2 (stereo in doubt; 34) [listing 2 of 2 here]
- Ki [3]: > 10000 nM

SMILES: COc1cccc(N2CCN(C3CN4CCC3CC4)C2=O)c1 (centres undefined)
- Inhibition [6]: 37%
- ID50 [2]: Partially active
- Ki [3]: 6 nM

SMILES: CN1C2CCCC1CC(N1CCN(c3cccc(Cl)c3)C1=O)C2 (stereo in doubt; 38) [listing 1 of 2 here]
- inhibition [1]: 21%
- ID50 [2]: Partially active

SMILES: Cc1[nH]cnc1CN1CCN(c2cc(Cl)cc(Cl)c2)C1=O
- inhibition [1]: 93%
- ID50 [4]: 2.2 µg/kg
- Ki [3]: 0.038 nM

SMILES: CN1C2CCCC1CC(N1CCN(c3ccccc3)C1=O)C2 (centres undefined)
- inhibition [1]: 22%
- ID50 [2]: Partially active
- Ki [3]: 190 nM

SMILES: Cc1[nH]cnc1CN1CCN(c2ccccc2Cl)C1=O
- inhibition [1]: 5%
- ID50 [2]: Partially active
- Ki [3]: 290 nM

SMILES: Cc1nccn1CC1CCc2c(c3ccccc3n2C)C1=O (centres undefined)
- ID50 [4]: 2.25 µg/kg

SMILES: O=C1N(c2cccc(Br)c2)CCN1C1CN2CCC1CC2 (centres undefined)
- inhibition [1]: 77.7%
- ID50 [2]: Partially active
- Ki [3]: 3 nM

SMILES: COc1ccc(Cl)cc1N1CCN(C2CC3CCCC(C2)N3C)C1=O (centres undefined)
- inhibition [1]: 5%
- ID50 [2]: Partially active
- Ki [3]: > 10000 nM

SMILES: Cc1nc[nH]c1CN1CCN(c2cccc([N+](=O)[O-])c2)C1=O
- Ki [3]: 6.6 nM

SMILES: O=C1N(c2cc(Cl)cc(Cl)c2)CCN1C1CN2CCC1CC2 (centres undefined)
- inhibition [1]: 76%
- ID50 [4]: 20.6 µg/kg
- Ki [3]: 1 nM

SMILES: CN1C2CCCC1CC(NC(=O)c1nn(C)c3ccccc13)C2 (centres undefined)
- inhibition [1]: 95%
- ID50 [4]: 0.88 µg/kg

SMILES: CN1C2CCC1CC(N1CCN(c3cccc(Cl)c3)C1=O)C2 (stereo in doubt; 33) [listing 1 of 2 here]
- inhibition [1]: 27%
- ID50 [2]: Partially active

SMILES: Cc1[nH]cnc1CN1CCN(c2cccc([N+](=O)[O-])c2)C1=O
- inhibition [1]: 95%
- ID50 [4]: 54 µg/kg

SMILES: O=C1N(c2ccccc2)CCN1C1CN2CCC1CC2 (centres undefined)
- inhibition [1]: 71%
- ID50 [4]: 67.1 µg/kg
- Ki [3]: 8 nM

SMILES: CN1C2CCCC1CC(N1CCN(c3cccc(Cl)c3)C1=O)C2 (stereo in doubt; 37) [listing 1 of 2 here]
- Ki [3]: 250 nM

SMILES: CN1C2CCCC1CC(N1CCN(c3cccc(Cl)c3)C1=O)C2 (stereo in doubt; 37) [listing 2 of 2 here]
- inhibition [1]: 15%
- ID50 [2]: Partially active

SMILES: Cc1[nH]cnc1CN1CCN(c2ccc(Cl)cc2)C1=O
- inhibition [1]: 29%
- ID50 [2]: Partially active
- Ki [3]: 19 nM

SMILES: CN1C2CCC1CC(N1CCN(c3cccc(Cl)c3)C1=O)C2 (stereo in doubt; 33) [listing 2 of 2 here]
- Ki [3]: 25 nM

SMILES: COc1cccc(N2CCN(Cc3nc[nH]c3C)C2=O)c1
- inhibition [1]: 92%
- ID50 [4]: 15.4 µg/kg
- Ki [3]: 3.6 nM

SMILES: Cc1[nH]c[n+](C)c1CN1CCN(c2ccccc2)C1=O
- inhibition [1]: 45%
- ID50 [2]: Partially active
- Ki [3]: 55 nM

SMILES: Cc1cc(C)cc(N2CCN(Cc3nc[nH]c3C)C2=O)c1
- inhibition [1]: 86%
- ID50 [4]: 3.4 µg/kg
- Ki [3]: 0.42 nM

SMILES: CSc1cccc(N2CCN(C3CN4CCC3CC4)C2=O)c1 (centres undefined)
- inhibition [1]: 28%
- ID50 [2]: Partially active
- Ki [3]: 6 nM

SMILES: Cc1[nH]cnc1CN1CCN(c2cccc(Br)c2)C1=O
- inhibition [1]: 89%
- ID50 [4]: 6.5 µg/kg
- Ki [3]: 0.62 nM

SMILES: Cc1cccc(N2CCN(C3CN4CCC3CC4)C2=O)c1 (centres undefined)
- inhibition [1]: 75%
- Ki [3]: 4 nM
- ID50 [7]: 0.0376 mg/kg

SMILES: Cc1[nH]cnc1CN1CCN(c2ccccc2)C1=O
- inhibition [1]: 95%
- ID50 [4]: 3.9 µg/kg
- Ki [3]: 3.4 nM

SMILES: Cc1c(CN2CCN(c3ccccc3)C2=O)ncn1C
- inhibition [1]: 77%
- ID50 [4]: 28.5 µg/kg
- Ki [3]: 8.5 nM

SMILES: O=C1N(c2cccc(C(F)(F)F)c2)CCN1C1CN2CCC1CC2 (centres undefined)
- inhibition [1]: 14%
- ID50 [2]: Partially active
- Ki [3]: 98 nM

SMILES: CN1C2CCCC1CC(N1CCN(c3cccc(Cl)c3)C1=O)C2 (stereo in doubt; 38) [listing 2 of 2 here]
- Ki [3]: 360 nM

SMILES: O=C1N(c2cccc([N+](=O)[O-])c2)CCN1C1CN2CCC1CC2 (centres undefined)
- inhibition [1]: 5%
- ID50 [2]: Partially active
- Ki [3]: 10 nM

SMILES: N#Cc1cccc(N2CCN(C3CN4CCC3CC4)C2=O)c1 (centres undefined)
- inhibition [1]: 43%
- ID50 [2]: Partially active
- Ki [3]: 30 nM

SMILES: CCn1cnc(CN2CCN(c3ccccc3)C2=O)c1C
- inhibition [1]: 21%
- ID50 [2]: Partially active
- Ki [3]: 85 nM

SMILES: Cc1[nH]cnc1CN1CCN(c2cccc(C(F)(F)F)c2)C1=O
- inhibition [1]: 39%
- ID50 [2]: Partially active
- Ki [3]: 9.7 nM

SMILES: COc1ccc(Cl)cc1N1CCN(C2CC3CCC(C2)N3C)C1=O (centres undefined)
- inhibition [1]: 22%
- ID50 [2]: Partially active
- Ki [3]: 400 nM

SMILES: COc1ccc(Cl)cc1N1CCN(C2CN3CCC2CC3)C1=O (centres undefined)
- inhibition [1]: 11%
- ID50 [2]: Partially active
- Ki [3]: 40 nM

SMILES: Cc1[nH]cnc1CN1CCN(c2cccc(Cl)c2)C1=O
- inhibition [1]: 87%
- ID50 [4]: 5.26 µg/kg
- Ki [3]: 0.5 nM

SMILES: Cc1[nH]cnc1CN1CCN(c2cccc(F)c2)C1=O
- inhibition [1]: 84%
- ID50 [4]: 17.6 µg/kg
- Ki [3]: 3.7 nM

SMILES: O=C1N(Cc2c[nH]cn2)CCN1c1ccccc1
- inhibition [1]: 56%
- ID50 [2]: Partially active
- Ki [3]: 4 nM

SMILES: CN1C2CCC1CC(N1CCN(c3ccccc3)C1=O)C2 (centres undefined)
- inhibition [1]: 56%
- ID50 [2]: Partially active
- Ki [3]: 12 nM
